{"data": "Published values collected from several papers", "observed": "cell growth or viability", "note": "Lines come from different studies, so protocols differ."}
{"Compound": "Cc1ccc(CN2C(=O)C(=Nc3c(C(C)C)cccc3C(C)C)c3ccccc32)cc1", "cell line": "B16", "test": "MTT", "setting": "48 h", "endpoint": "IC50", "value": "57.2 µM"}
{"Compound": "FC(F)(F)c1cc(OCc2cc(-c3ccccc3)no2)c2ccccc2n1", "cell line": "Z-138", "test": "MTS", "setting": "72 h", "endpoint": "IC50", "value": "68.2 µM"}
{"Compound": "COc1cc([C@@H]2c3cc4c(cc3[C@@H](O[C@@H]3O[C@@H]5CO[C@@H](C)O[C@H]5[C@H](O)[C@H]3O)[C@H]3COC(=O)[C@H]23)OCO4)cc(OC)c1O", "cell line": "Z-138", "test": "MTS", "setting": "72 h", "endpoint": "IC50", "value": "0.08 µM"}
{"Compound": "CCc1nc(C(N)=O)c(Nc2ccc(N3CCC(N4CCN(C)CC4)CC3)c(OC)c2)nc1NC1CCOCC1", "cell line": "G-361", "setting": "72 h", "endpoint": "GI50", "value": "1.17 µM"}
{"Compound": "C[C@H](Nc1ccc2c(c1)OCCn1cc(N3C(=O)OC[C@H]3C(F)F)nc1-2)C(N)=O", "cell line": "BT-20", "test": "ATP luminescence", "setting": "5 days", "endpoint": "EC50", "value": "449 nM"}
{"Compound": "Cc1nc(Nc2ncc(C(=O)Nc3c(C)cccc3Cl)s2)cc(N2CC[C@H](O)C2)n1", "cell line": "Z-138", "test": "ATP luminescence", "setting": "10 µM, 72 h", "endpoint": "inhibition", "value": "56%"}
{"Compound": "N#Cc1ccc(-c2cc(COc3cc(=O)oc4ccccc34)on2)cc1", "cell line": "Z-138", "test": "MTS", "setting": "72 h", "endpoint": "IC50", "value": "> 100 µM"}
{"Compound": "CN(C)CCNC(=O)c1ccc(-c2nc3ccc4[nH]ncc4c3c3c2CCCCC3)cc1", "cell line": "G-361", "setting": "72 h", "endpoint": "GI50", "value": "> 10 µM"}
{"Compound": "O=C1C(=Nc2ccccc2Br)c2ccccc2N1Cc1ccccc1", "cell line": "B16", "test": "MTT", "setting": "48 h", "endpoint": "IC50", "value": "0.5 µM"}
{"Compound": "O=c1cc(OCc2cc(-c3ccccn3)no2)c2ccccc2o1", "cell line": "Z-138", "test": "MTS", "setting": "72 h", "endpoint": "IC50", "value": "> 100 µM"}
{"Compound": "O=C1C(=Nc2ccc(Cl)cc2Br)c2ccccc2N1Cc1ccc(Br)cc1", "cell line": "B16", "test": "MTT", "setting": "48 h", "endpoint": "IC50", "value": "1.65 µM"}
{"Compound": "CN(C)CCNC(=O)c1ccc(-c2nc3ccc4[nH]ncc4c3c3c2CCCC3)cc1", "cell line": "G-361", "setting": "72 h", "endpoint": "GI50", "value": "3.5 µM"}
{"Compound": "O=C(CCc1ccc(Cl)cc1)N1C(=O)C(=Nc2ccc(Cl)cc2Br)c2ccccc21", "cell line": "B16", "test": "MTT", "setting": "48 h", "endpoint": "IC50", "value": "23.6 µM"}
{"Compound": "CN(C)CCNC(=O)c1ccc(-c2nc3ccc4[nH]ncc4c3c3c2CCCCC3)c(F)c1", "cell line": "G-361", "setting": "72 h", "endpoint": "GI50", "value": "3.55 µM"}
{"Compound": "C=CCN1C(=O)C(=Nc2cccc(C)c2)c2ccccc21", "cell line": "B16", "test": "MTT", "setting": "48 h", "endpoint": "IC50", "value": "28.6 µM"}
{"Compound": "Cc1nc(NC(=O)N2CCC[C@H]2C(N)=O)sc1-c1ccnc(C(C)(C)C(F)(F)F)c1", "cell line": "BT-20", "test": "ATP luminescence", "setting": "5 days", "endpoint": "EC50", "value": "2480 nM"}
{"Compound": "Cc1n[nH]c2ccc3nc(-c4ccc(C(=O)NCCN(C)C)cc4F)c4c(c3c12)CCCCC4", "cell line": "G-361", "setting": "72 h", "endpoint": "GI50", "value": "> 10 µM"}
